# Test results as given in ChEMBL document CHEMBL1143453 (Bioorg Med Chem Lett, 2005).
# Assays:
# [1] = biological target: T1, Alpha-1D adrenergic receptor (Rattus norvegicus) (UniProt P23944); test: Potency against alpha-1D adrenergic receptor is determined by phenylephrine-induced contractions in rat; format: functional
# T1 sequence (whole entry): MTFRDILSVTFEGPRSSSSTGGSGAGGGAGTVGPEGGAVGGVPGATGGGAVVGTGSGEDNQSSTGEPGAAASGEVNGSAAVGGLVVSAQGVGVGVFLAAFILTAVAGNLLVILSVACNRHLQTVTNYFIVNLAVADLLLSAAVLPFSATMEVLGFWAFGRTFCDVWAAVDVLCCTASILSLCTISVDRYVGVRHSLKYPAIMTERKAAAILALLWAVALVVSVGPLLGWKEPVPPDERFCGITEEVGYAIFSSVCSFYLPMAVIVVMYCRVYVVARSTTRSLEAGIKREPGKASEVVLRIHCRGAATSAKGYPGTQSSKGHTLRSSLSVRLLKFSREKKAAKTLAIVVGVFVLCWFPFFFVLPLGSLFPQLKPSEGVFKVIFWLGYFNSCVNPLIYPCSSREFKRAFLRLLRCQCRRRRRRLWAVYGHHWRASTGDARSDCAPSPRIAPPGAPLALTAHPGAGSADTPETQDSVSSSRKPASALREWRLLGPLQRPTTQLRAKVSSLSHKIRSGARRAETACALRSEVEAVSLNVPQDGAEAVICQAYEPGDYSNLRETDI
# Summary of the method: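 Isolated rat aorta contracted with phenylephrine, with cumulative concentration–response curves run with and without antagonist. KB = antagonist concentration/(dose ratio − 1) by Schild, where dose ratio is the phenylephrine EC50 with antagonist over EC50 without. Means with 95% confidence limits, N = 4–6 experiments.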
# [2] = biological target: T2, Alpha-1A adrenergic receptor (Homo sapiens, UniProt P35348); test: Binding affinity towards alpha-1A adrenergic receptor expressed in human embryonic kidney (HEK293) cells; format: cell-based
# T2 sequence (P35348 whole entry): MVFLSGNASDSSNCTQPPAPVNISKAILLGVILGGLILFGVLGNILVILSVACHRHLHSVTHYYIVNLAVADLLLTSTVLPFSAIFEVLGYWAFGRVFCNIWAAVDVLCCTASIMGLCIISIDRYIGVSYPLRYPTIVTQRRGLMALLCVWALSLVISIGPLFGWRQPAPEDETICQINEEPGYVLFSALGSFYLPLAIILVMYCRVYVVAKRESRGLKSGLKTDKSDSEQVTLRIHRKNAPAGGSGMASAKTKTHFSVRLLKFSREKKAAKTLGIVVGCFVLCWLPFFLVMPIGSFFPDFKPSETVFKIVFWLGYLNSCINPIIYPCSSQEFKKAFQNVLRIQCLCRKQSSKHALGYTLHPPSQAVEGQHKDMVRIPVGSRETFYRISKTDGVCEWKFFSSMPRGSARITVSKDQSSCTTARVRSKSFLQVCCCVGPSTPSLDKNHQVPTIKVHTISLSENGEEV
# [3] = biological target: T3, Alpha-2A adrenergic receptor (Homo sapiens, UniProt P08913); test: (§1) Binding affinity towards human alpha-2A adrenergic receptor expressed in Chinese Hamster ovary (CHO) cells; format: cell-based
# T3 sequence (P08913 whole entry): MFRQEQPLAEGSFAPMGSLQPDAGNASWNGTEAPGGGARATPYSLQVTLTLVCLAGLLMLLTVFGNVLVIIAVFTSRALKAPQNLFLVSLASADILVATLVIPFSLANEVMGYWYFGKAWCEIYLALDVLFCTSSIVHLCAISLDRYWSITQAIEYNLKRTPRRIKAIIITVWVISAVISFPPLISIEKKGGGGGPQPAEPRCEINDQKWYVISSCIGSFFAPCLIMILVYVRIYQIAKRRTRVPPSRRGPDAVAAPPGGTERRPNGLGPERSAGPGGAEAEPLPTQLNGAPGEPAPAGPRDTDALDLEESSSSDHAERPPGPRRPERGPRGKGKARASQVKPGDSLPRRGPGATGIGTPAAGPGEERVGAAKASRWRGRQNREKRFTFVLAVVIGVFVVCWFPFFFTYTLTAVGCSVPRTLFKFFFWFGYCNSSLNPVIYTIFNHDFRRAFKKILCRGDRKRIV
# [4] = biological target: T4, Alpha-2B adrenergic receptor (Homo sapiens, UniProt P18089); test: Binding affinity towards human alpha-2B adrenergic receptor expressed in Chinese Hamster ovary (CHO) cells; format: cell-based
# T4 sequence (P18089 whole entry): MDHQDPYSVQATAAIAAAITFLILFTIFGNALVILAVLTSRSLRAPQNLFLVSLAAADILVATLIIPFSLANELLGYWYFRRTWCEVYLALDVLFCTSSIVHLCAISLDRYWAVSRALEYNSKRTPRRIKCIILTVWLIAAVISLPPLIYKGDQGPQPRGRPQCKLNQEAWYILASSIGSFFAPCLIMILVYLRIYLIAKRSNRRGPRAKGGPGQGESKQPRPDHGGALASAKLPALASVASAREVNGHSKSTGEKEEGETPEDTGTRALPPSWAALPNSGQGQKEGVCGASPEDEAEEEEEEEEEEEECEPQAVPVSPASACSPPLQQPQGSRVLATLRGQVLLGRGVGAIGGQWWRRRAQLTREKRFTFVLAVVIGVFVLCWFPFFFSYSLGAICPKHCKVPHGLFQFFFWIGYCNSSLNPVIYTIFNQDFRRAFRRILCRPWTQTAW
# [5] = biological target: T5, Alpha-2C adrenergic receptor (Homo sapiens, UniProt P18825); test: Binding affinity towards human alpha-2C adrenergic receptor expressed in Chinese Hamster ovary (CHO) cells; format: cell-based
# T5 sequence (P18825 whole entry): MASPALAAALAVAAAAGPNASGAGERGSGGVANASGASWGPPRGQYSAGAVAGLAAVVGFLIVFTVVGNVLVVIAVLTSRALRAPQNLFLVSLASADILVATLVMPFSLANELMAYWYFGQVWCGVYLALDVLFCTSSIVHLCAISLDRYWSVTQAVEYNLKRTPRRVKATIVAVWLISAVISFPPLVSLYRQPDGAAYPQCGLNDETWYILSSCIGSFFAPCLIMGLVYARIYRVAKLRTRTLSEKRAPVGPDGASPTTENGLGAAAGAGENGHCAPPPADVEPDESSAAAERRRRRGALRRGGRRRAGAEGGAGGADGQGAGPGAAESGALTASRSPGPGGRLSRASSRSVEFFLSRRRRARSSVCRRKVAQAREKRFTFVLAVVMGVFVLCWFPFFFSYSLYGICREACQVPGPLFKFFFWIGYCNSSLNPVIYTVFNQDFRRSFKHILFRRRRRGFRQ
# [6] = biological target: T6, Alpha-1B adrenergic receptor (Homo sapiens, UniProt P35368); test: Binding affinity towards human alpha-1B adrenergic receptor expressed in human embryonic kidney (HEK293) cells
# T6 sequence (P35368 whole entry): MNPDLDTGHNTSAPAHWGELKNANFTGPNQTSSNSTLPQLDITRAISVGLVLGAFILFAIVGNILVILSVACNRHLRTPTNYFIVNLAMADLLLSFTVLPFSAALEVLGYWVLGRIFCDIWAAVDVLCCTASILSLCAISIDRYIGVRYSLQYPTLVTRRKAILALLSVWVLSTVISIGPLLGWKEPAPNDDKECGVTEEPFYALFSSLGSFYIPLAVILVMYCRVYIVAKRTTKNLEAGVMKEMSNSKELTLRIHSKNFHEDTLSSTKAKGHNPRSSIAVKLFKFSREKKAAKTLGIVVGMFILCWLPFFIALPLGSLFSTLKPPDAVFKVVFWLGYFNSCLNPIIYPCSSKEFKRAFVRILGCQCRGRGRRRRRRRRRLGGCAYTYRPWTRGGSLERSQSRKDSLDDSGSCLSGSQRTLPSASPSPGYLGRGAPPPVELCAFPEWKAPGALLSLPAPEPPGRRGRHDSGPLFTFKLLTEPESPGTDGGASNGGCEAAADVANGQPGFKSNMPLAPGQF
# [7] = biological target: T7, Alpha-1D adrenergic receptor (Homo sapiens, UniProt P25100); test: Binding affinity towards human alpha-1D adrenergic receptor expressed in human embryonic kidney (HEK293) cells
# T7 sequence (P25100 whole entry): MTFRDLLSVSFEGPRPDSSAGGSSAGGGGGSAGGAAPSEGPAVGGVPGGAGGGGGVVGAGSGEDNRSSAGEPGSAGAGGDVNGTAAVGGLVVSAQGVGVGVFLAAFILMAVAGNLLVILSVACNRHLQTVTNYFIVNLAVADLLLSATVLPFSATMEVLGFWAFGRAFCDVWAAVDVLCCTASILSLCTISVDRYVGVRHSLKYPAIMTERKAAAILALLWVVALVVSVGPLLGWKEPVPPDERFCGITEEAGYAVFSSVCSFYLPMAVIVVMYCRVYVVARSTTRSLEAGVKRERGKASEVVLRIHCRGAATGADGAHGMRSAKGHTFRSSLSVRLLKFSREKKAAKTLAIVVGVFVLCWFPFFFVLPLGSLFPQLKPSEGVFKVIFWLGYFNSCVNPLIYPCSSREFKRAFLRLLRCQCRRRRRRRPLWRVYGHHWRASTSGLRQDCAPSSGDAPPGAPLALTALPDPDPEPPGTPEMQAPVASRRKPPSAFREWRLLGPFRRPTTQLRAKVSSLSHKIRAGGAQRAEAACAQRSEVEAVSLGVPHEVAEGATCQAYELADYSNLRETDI
# [8] = biological target: T3, Alpha-2A adrenergic receptor; test: as §1; format: functional, cell-based
SMILES,Kb [1] [nM],Ki [2] [nM],Ki [3] [nM],Ki [4] [nM],Ki [5] [nM],Ki [6] [nM],Ki [7] [nM],Ki [8] [nM]
Cc1ccc(N(NC2=NCCN2)c2cccc(O)c2)cc1,2.9,26.8,23.8,18,12.8,843,49.7,–
Cc1ccc(N(NC2=NCCO2)c2cccc(O)c2)cc1,13000,5620,18600,–,–,–,–,–
COc1cccc(N(NC2=NCCN2)c2ccc(C)cc2)c1,7.4,19.9,6.3,7.3,3.8,103,17.5,–
COc1cccc(N(NC2=NCCO2)c2ccc(C)cc2)c1,> 30000,5740,–,–,–,–,–,24600
